According to ChEMBL document CHEMBL1133091, “Syntheses and structure-activity relationships of 5,6,7, 8-tetrahydro-5,5,8,8-tetramethyl-2-quinoxaline derivatives with retinoic acid receptor alpha agonistic activity” (J Med Chem, 2000):

Experiments:
[1] = target: T1, Retinoic acid receptor alpha (Homo sapiens) (UniProt P10276); details: HL-60
T1 sequence (whole entry): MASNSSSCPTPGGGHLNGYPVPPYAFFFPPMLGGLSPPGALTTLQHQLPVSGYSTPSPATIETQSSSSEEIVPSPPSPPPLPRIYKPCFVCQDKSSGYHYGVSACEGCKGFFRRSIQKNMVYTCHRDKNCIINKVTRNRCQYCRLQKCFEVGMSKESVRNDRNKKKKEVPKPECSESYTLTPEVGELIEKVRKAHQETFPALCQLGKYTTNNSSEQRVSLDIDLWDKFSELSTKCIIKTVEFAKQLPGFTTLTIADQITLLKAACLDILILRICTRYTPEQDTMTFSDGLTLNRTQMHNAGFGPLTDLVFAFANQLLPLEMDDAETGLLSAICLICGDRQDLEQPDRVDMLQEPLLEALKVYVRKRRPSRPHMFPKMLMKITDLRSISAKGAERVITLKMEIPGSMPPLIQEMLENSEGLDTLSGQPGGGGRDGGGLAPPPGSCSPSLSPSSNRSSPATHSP

[2] = target: T2, Retinoic acid receptor gamma (Homo sapiens, UniProt P13631); experiment: Binding affinity for Retinoic Acid Receptor gamma (RAR gamma)
T2 sequence (P13631 whole entry): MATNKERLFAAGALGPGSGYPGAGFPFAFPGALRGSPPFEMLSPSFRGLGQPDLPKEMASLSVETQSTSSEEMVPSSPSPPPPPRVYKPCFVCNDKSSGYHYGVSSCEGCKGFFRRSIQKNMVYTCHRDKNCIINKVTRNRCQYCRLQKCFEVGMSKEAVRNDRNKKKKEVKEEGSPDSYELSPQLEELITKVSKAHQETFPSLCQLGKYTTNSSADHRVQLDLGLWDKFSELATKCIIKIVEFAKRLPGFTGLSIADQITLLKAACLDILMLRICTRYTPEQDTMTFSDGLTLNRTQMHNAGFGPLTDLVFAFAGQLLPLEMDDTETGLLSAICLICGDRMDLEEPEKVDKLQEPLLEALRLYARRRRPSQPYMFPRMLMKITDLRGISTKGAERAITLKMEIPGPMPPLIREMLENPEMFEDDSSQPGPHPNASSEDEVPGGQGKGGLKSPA
Summary of the method: (§1)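 Competitive binding to individual RAR isoforms with [3H]ATRA as radioligand. IC50 for each receptor divided by the ATRA IC50 and reported as relative IC50 (mean ± SEM). nd means relative IC50 > 1000.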

[3] = target: T3, Retinoic acid receptor beta (Homo sapiens) (UniProt P10826); experiment: Transcriptional activation of Retinoic Acid Receptor beta (RAR beta); format: functional
T3 sequence (whole entry): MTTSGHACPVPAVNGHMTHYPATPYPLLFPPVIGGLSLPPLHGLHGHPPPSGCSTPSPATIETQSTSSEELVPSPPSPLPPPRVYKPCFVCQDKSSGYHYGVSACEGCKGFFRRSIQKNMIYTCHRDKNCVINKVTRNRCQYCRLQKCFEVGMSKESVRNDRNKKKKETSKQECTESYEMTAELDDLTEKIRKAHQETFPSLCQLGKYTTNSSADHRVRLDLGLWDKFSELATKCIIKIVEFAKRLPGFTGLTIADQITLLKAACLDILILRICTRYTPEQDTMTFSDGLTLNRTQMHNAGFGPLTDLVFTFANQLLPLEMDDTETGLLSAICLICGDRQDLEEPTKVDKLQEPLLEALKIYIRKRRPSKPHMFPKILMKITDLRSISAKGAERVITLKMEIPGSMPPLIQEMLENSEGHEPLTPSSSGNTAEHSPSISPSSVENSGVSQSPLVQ
Summary of the method: (§2)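 Receptor and reporter vectors were lipofected into COS-1 cells. After 4 h the medium was changed to DMEM/10% FBS for 20 h. Cells were reseeded at 3 × 10⁴/well and compounds added 6 h later, in log dilutions from 3.0 × 10^-6 to 1.0 × 10^-10 M in duplicate. Supernatant PLAP activity was read after 48 h. EC30 (30% of maximal response) was normalized to ATRA.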

[4] = target: T1, Retinoic acid receptor alpha (Homo sapiens); experiment: Transcriptional activation of Retinoic Acid Receptor alpha (RAR alpha); format: functional
Summary of the method: as §2

[5] = target: T4, Retinoic acid receptor alpha (Homo sapiens, UniProt P10276); experiment: (§3) Binding affinity for Retinoic Acid Receptor alpha (RAR alpha)
T4 sequence (P10276 whole entry): T1 sequence (whole entry)
Summary of the method: as §1

[6] = target: T5, Retinoic acid receptor gamma (Homo sapiens) (UniProt P13631); experiment: (§4) Transcriptional activation of Retinoic Acid Receptor gamma (RAR gamma); format: functional
T5 sequence (whole entry): T2 sequence (P13631 whole entry)
Summary of the method: as §2

[7] = target: T6, Retinoic acid receptor beta (Homo sapiens, UniProt P10826); experiment: Binding affinity for Retinoic Acid Receptor beta (RAR beta)
T6 sequence (P10826 whole entry): T3 sequence (whole entry)
Summary of the method: (§5)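 Competitive binding to each RAR isoform using [³H]ATRA as radioligand. IC50 for each receptor was divided by the ATRA IC50 on the same receptor to give relative IC50 (mean ± SEM). Values were labelled not detectable when relative IC50 > 1000.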

[8] = target: T3, Retinoic acid receptor beta (Homo sapiens); experiment: Transcriptional activation in COS-1 cells expressing Retinoic Acid Receptor beta (RAR beta); format: functional, cell-based
Summary of the method: as §2

[9] = target: T5, Retinoic acid receptor gamma (Homo sapiens); experiment: Transcriptional activation in COS-1 cells expressing Retinoic Acid Receptor gamma (RAR gamma); format: functional, cell-based
Summary of the method: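 Receptor and reporter vectors were lipofected into COS-1 cells for 4 h, then cultured 20 h in DMEM/10% FBS. Cells were reseeded at 3 × 10⁴ per well. After 6 h, compound was added in log dilutions from 1.0 × 10^-10 to 3.0 × 10^-6 M in duplicate. Supernatant PLAP activity was read after 48 h. EC30 was normalised to ATRA EC30 (mean ± SEM).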

[10] = target: T1, Retinoic acid receptor alpha (Homo sapiens); experiment: Transcriptional activation in COS-1 cells expressing Retinoic Acid Receptor alpha (RAR alpha); format: functional, cell-based
Summary of the method: as §2

[11] = target: T2, Retinoic acid receptor gamma; experiment: Binding affinity for Retinoic acid receptor gamma
Summary of the method: as §5

[12] = target: T5, Retinoic acid receptor gamma (Homo sapiens); experiment: as §4
Summary of the method: as §2

[13] = target: T1, Retinoic acid receptor alpha (Homo sapiens); experiment: Induction of HL-60 cell differentiation at Retinoic Acid Receptor alpha (RAR alpha); format: functional, cell-based
Summary of the method: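 HL60 cells (1 × 10⁵ in 1 mL RPMI1640) were exposed to compounds for 5 days, in log dilutions from 1.0 × 10^-5 to 1.0 × 10^-12 M in duplicate. Differentiation was read as cell-surface CD11b expression by FACS. Values are averages of at least two experiments.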

[14] = target: T4, Retinoic acid receptor alpha; experiment: Binding affinity for Retinoic Acid Receptor alpha (RAR alpha).
Summary of the method: as §1

[15] = target: T4, Retinoic acid receptor alpha; experiment: as §3; remark: listed apart in the source
[16] = target: T1, Retinoic acid receptor alpha (Homo sapiens); details: COS-1

Q: Which ED30 [1] does the source give for `CC1(C)CCC(C)(C)c2nc(-c3csc(-c4ccc(C(=O)O)cc4)n3)cnc21` here?
A: Its ED30 is 11 nM.

Q: And the IC50 [2]?
A: The IC50 was 3.6 nM.

Q: And the EC30 [3]?
A: Its EC30 is 0.39 nM.

Q: What about the EC30 [4] of the same compound?
A: The EC30 was 5.2 nM.

Q: What about the IC50 [5] of the same compound?
A: Its IC50 is 83 nM.

Q: What about the EC30 [6] of the same compound?
A: Its EC30 is 0.34 nM.

Q: What about the IC50 [7] of the same compound?
A: Its IC50 is 21 nM.

Q: Which results are given for `CC1(C)CCC(C)(C)c2cc(NC(=O)c3ccc(C(=O)O)cc3)ccc21`?
A: EC30 [8]: 48 nM; EC30 [9]: 150 nM

Q: How did the ED30 [1] turn out when `CC1(C)CCC(C)(C)c2nc(-c3ccc(-c4ccc(C(=O)O)cc4)[nH]3)cnc21` was run?
A: Its ED30 is 0.11 nM.

Q: What about the EC30 [10] of the same compound?
A: Its EC30 is 0.32 nM.

Q: And the EC30 [8]?
A: The EC30 was 2.5 nM.

Q: And the EC30 [9]?
A: The EC30 was 20 nM.

Q: What about the IC50 [5] of the same compound?
A: Its IC50 is 2.2 nM.

Q: What about the IC50 [7] of the same compound?
A: Its IC50 is 230 nM.

Q: And the IC50 [11]?
A: Its IC50 is 310 nM.

Q: With `CC1(C)CCC(C)(C)c2nc(-c3c[nH]c(-c4ccc(C(=O)O)cc4)n3)cnc21` as the compound, how does the EC30 [3] read?
A: The EC30 was 40 nM.

Q: What about the EC30 [4] of the same compound?
A: Its EC30 is 80 nM.

Q: What about the EC30 [12] of the same compound?
A: Its EC30 is 39 nM.

Q: And the ED30 [13]?
A: Its ED30 is 20 nM.

Q: Which ED30 [1] does the source give for `CC1(C)CCC(C)(C)c2nc(-c3cc(-c4ccc(C(=O)O)cc4)[nH]n3)cnc21` here?
A: Its ED30 is 2.1 nM.

Q: And the EC30 [3]?
A: The EC30 was 0.85 nM.

Q: What about the EC30 [4] of the same compound?
A: Its EC30 is 1.7 nM.

Q: What about the EC30 [6] of the same compound?
A: Its EC30 is 3.9 nM.

Q: And the IC50 [7]?
A: Its IC50 is 290 nM.

Q: What does the source list for `CC1(C)CCC(C)(C)c2nc(C(=O)Nc3ccc(C(=O)O)cc3)cnc21`?
A: ED30 [1]: 0.87 nM; IC50 [14]: 40 nM; EC30 [3]: 0.4 nM; EC30 [4]: 0.15 nM; EC30 [6]: 1.6 nM; IC50 [7]: 140 nM

Q: With `CC1(C)CCC(C)(C)c2nc(-c3ccc(-c4ccc(C(=O)O)cc4)o3)cnc21` as the compound, how does the ED30 [1] read?
A: The ED30 was 2.1 nM.

Q: What about the IC50 [2] of the same compound?
A: Its IC50 is 4.6 nM.

Q: What about the EC30 [3] of the same compound?
A: The EC30 was 0.38 nM.

Q: And the EC30 [4]?
A: The EC30 was 1.8 nM.

Q: And the IC50 [5]?
A: Its IC50 is 32 nM.

Q: What about the EC30 [6] of the same compound?
A: Its EC30 is 1.5 nM.

Q: And the IC50 [7]?
A: Its IC50 is 39 nM.

Q: For `CC1(C)CCC(C)(C)c2cc(C(=O)Nc3ccc(C(=O)O)cc3)ccc21`, which EC30 [8] is on record?
A: Its EC30 is 12 nM.

Q: And the EC30 [9]?
A: The EC30 was 33 nM.

Q: `CC1(C)CCC(C)(C)c2nc(-c3ccc(-c4ccc(C(=O)O)cc4)s3)cnc21` was tested. Which ED30 [1] did it give?
A: The ED30 was 40 nM.

Q: What about the IC50 [2] of the same compound?
A: Its IC50 is 17 nM.

Q: What about the EC30 [3] of the same compound?
A: Its EC30 is 0.73 nM.

Q: And the EC30 [4]?
A: Its EC30 is 15 nM.

Q: What about the IC50 [5] of the same compound?
A: Its IC50 is 130 nM.

Q: And the EC30 [6]?
A: Its EC30 is 2.1 nM.

Q: What about the IC50 [7] of the same compound?
A: Its IC50 is 36 nM.

Q: What does the source list for `CC1(C)CCC(C)(C)c2cc(-c3ccc(-c4ccc(C(=O)O)cc4)[nH]3)ccc21`?
A: ED30 [1]: 0.54 nM; IC50 [15]: 0.45 nM; EC30 [16]: 0.34 nM; EC30 [8]: 3.9 nM; EC30 [9]: 3.5 nM; IC50 [7]: 100 nM; IC50 [11]: 21 nM

Q: Which results are given for `CC1(C)CCC(C)(C)c2nc(-c3cc(-c4ccc(C(=O)O)cc4)cs3)cnc21`?
A: ED30 [1]: 9.5 nM; IC50 [2]: 2 nM; EC30 [3]: 0.5 nM; EC30 [4]: 0.87 nM; IC50 [5]: 2.4 nM; EC30 [6]: 0.72 nM; IC50 [7]: 4.5 nM

Q: Which results are given for `Cn1c(-c2ccc(C(=O)O)cc2)ccc1-c1cnc2c(n1)C(C)(C)CCC2(C)C`?
A: EC30 [3]: 14 nM; EC30 [4]: 38 nM; EC30 [12]: 120 nM; ED30 [13]: 240 nM

Q: What does the source list for `CC1(C)CCC(C)(C)c2nc(-c3cc(-c4ccc(C(=O)O)cc4)c[nH]3)cnc21`?
A: ED30 [1]: 140 nM; IC50 [2]: 150 nM; EC30 [3]: 4.5 nM; EC30 [4]: 11 nM; EC30 [6]: 1.6 nM

Q: What does the source list for `CC1(C)CCC(C)(C)c2nc(-c3cc(-c4ccc(C(=O)O)cc4)co3)cnc21`?
A: ED30 [1]: 0.21 nM; IC50 [2]: 27 nM; EC30 [3]: 0.18 nM; EC30 [4]: 0.35 nM; IC50 [5]: 19 nM; EC30 [6]: 0.76 nM; IC50 [7]: 2.5 nM
